From ChEMBL document CHEMBL1177741, “Cardiac glycosides from Antiaris toxicaria with potent cardiotonic activity” (J Nat Prod, 2010)

Columns and labels:
[1] = Cardiotonic activity in guinea pig right ventricular muscles assessed as minimum positive inotropic effective concentration causing myocardial contraction; format: functional, Cavia porcellus, Muscle tissue
Method in brief: (§1)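 Guinea pig left atrial or right ventricular strips were perfused with Tyrode's solution, held at 1 g tension and paced at 2 Hz (2 ms, twice threshold). After about 60 min stabilisation, drug was added cumulatively. PIECmin was recorded as the lowest concentration that increased myocardial contraction.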

[2] = Cardiotonic activity in guinea pig left atrial muscles assessed as minimum positive inotropic effective concentration causing myocardial contraction; format: functional, Cavia porcellus, Muscle tissue; method in brief: as §1
[3] = Cardiotonic activity in guinea pig left atrial muscles assessed as maximum positive inotropic effective concentration causing myocardial contraction relative to basal level; format: functional, Cavia porcellus, Muscle tissue
Method in brief: (§2)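 Isolated left atrial or right ventricular strips from adult guinea pigs (300–500 g; pentobarbital 25 mg/kg i.p.; heart retrogradely perfused with Tyrode's, pH not stated). Tissue held at 1 g tension, paced at 2 Hz (2 ms pulses, twice threshold), stabilised about 60 min, then given cumulative drug additions. Maximal inotropic effect taken at the concentration just before arrhythmia onset.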

Cavia porcellus = organism: Cavia porcellus; assay: Inhibition of Na(+)/K(+)-ATPase in guinea pig atria by whole cell patch clamp method
[4] = Safety index, ratio of arrhythmogenic concentration to minimum positive inotropic effective concentration causing myocardial contraction in guinea pig left atrial muscles; format: toxicity, tissue-based, Cavia porcellus, Muscle tissue; conditions: isolated left atrial muscles
Method in brief: (§3)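 Paced guinea pig left atrial or right ventricular strips (1 g tension, 2 Hz) received cumulative drug addition. The lowest concentration raising contraction (PIECmin) and the concentration inducing arrhythmia were both recorded. Safety index was calculated as the ratio of the arrhythmogenic concentration to PIECmin.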

[5] = Cardiotonic activity in guinea pig right ventricular muscles assessed as maximum positive inotropic effective concentration causing myocardial contraction relative to basal level; format: functional, Cavia porcellus, Muscle tissue; method in brief: as §2
[6] = Safety index, ratio of arrhythmogenic concentration to minimum positive inotropic effective concentration causing myocardial contraction in guinea pig right ventricular muscles; format: toxicity, tissue-based, Cavia porcellus, Muscle tissue; conditions: isolated right ventricular muscles; method in brief: as §3

| Compound | Activity [1] [µM] | Activity [2] [µM] | Activity [3] [%] | inhibition (Cavia porcellus) | selectivity ratio [4] | Activity [5] [%] | selectivity ratio [6] |
| --- | --- | --- | --- | --- | --- | --- | --- |
| C[C@@H]1O[C@H](O[C@H]2CC[C@@]3(C=O)[C@H](CC[C@@H]4[C@@H]3CC[C@]3(C)[C@@H](C5=CC(=O)OC5)CC[C@]43O)C2)[C@H](O)[C@H](O)[C@H]1O [MALAYOSIDE] | 0.25 | 0.25 | 660 | Dose-dependent effect | 20 | 464 | 24 |
| C[C@]12CC[C@H]3[C@@H](CC[C@]4(O)C[C@@H](O)CC[C@]34C=O)[C@@]1(O)CC[C@@H]2C1=CC(=O)OC1 [STROPHANTHIDIN] | 4.8 | 1 | 165 | – | 9 | 240 | 8.7 |
| C[C@]12CC[C@H]3[C@@H](CC[C@]4(O)C[C@@H](O)CC[C@]34CO)[C@@]1(O)CC[C@@H]2C1=CC(=O)OC1 [STROPHANTHIDOL] | 0.3 | 1.25 | 205 | – | 6.3 | 408 | 65 |
